Sampled rows, rich in hits. Any-hit rate of the full collection: about 4.1%.
KCNQ1 act – human KCNQ1 channel potentiation or activation | P51787 | CHO-K1 KCNQ1, thallium flux FluxOR fluorescence; stronger effect = higher value | B-score at 10 µM | 310,000 tested, 0.35% active;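 active means fluorescence ratio B-score, a plate-corrected score, at least three library SD, with initial intensity B-score within 5 SD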
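Doses: Single concentration per compound, DMSO matched to controls | Test system: KCNQ1-transfected CHO-K1 cells | Timing: 90 min dye loading and 20 min compound exposure, both at room temperature | Measured by: Kinetic FluxOR thallium fluorescence, 10-s 1-Hz baseline, 110-s post-stimulus read | Medium: Assay buffer with matched DMSO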
hERG protect – compounds protecting human hERG from proarrhythmic drug block; 310,000 tested, 0.51% active; Q12809; activation (rescue from dofetilide block), less the hit threshold, % at 10 µM; CHO-hERG, FluxOR thallium flux, dofetilide IC70 present;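 active means activation above the mean of controls blocked by dofetilide plus 5 SD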;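 further: thallium influx through hERG after potassium depolarization seen as dye fluorescence rise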
Target sequence (Q12809 whole entry, looked up): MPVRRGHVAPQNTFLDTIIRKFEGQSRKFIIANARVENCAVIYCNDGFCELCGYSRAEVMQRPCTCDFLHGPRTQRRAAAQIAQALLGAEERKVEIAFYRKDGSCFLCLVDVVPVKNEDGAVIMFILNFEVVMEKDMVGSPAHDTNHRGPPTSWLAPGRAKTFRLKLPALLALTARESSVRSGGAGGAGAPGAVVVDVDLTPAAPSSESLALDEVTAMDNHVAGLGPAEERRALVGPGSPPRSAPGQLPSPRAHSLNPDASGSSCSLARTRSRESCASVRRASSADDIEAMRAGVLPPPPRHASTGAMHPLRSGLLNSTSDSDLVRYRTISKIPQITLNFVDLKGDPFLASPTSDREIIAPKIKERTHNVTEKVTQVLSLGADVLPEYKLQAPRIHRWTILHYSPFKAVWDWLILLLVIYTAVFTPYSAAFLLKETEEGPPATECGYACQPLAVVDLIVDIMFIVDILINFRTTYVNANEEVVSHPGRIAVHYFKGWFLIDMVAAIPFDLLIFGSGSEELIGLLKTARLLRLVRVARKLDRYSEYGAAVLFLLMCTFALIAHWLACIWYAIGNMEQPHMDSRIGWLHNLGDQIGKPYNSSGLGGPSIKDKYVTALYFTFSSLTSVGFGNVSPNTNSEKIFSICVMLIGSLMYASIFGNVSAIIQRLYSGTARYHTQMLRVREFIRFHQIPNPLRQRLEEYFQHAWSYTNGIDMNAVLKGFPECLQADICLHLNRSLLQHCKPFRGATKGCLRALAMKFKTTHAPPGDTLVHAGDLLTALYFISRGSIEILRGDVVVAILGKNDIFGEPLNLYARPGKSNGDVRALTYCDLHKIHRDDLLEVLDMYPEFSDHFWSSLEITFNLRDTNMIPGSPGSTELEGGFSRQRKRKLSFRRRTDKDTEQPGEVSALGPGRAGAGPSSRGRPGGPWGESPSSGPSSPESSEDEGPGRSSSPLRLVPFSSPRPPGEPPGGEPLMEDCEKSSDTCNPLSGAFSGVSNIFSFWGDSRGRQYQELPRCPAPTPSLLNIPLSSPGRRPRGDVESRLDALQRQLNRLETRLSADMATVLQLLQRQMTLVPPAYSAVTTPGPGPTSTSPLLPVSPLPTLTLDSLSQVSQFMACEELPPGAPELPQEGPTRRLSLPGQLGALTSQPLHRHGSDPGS
Cl transport mod – modulators of human KCC2 chloride dependent transport; Q9H2X9; 190,000 tested, 2.2% active; KCC2 cells, thallium flux FluoZin-2 fluorescence; B-score of Tl+ flux slope (higher = more flux/activation; lower = inhibition) at 10 µM;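 active means thallium flux slope and its plate-corrected score both differing from the plate sample mean at a set confidence after two filtering rounds, in either direction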;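 further: slope of fluorescence scaled to starting intensity during 10 to 20 s after thallium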
KCNQ1 block – inhibitors of human KCNQ1 potassium channel; P51787; CHO-K1 KCNQ1, FluxOR thallium flux fluorescence; stronger effect = higher value; B-score at 10 µM; 310,000 tested, 1.3% active;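 active means compounds whose thallium flux B-score, printed positive for inhibition, exceeds three library SD while starting fluorescence stays within three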;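 further: channel opened by potassium depolarization with thallium stimulus after 20 min compound exposure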
KCNK3 block – human KCNK3 channel inhibition, primary screen. O14649. CHO-KCNK3 thallium flux, FluxOR fluorescence; stronger effect = lower value. B-score at 10 µM. 340,000 tested, 0.84% active. AID 602410;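 active means B-score under library mean minus 4 SD, starting fluorescence ratio at most library mean plus 5 SD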;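 further: more negative B-score means stronger inhibition of thallium flux through KCNK3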
KCNK9 inh – human KCNK9 channel inhibition. HEK293 KCNK9, FluxOR thallium flux fluorescence; stronger effect = lower value. AID 488922. Q9NPC2. 310,000 tested, 1.2% active. B-score at 10 µM;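 active means ratio B-score over 3 SD below the library mean, with starting fluorescence within 5 SD of its mean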;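 further: negative B-score means less thallium flux so channel inhibition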
KCNQ1 block val – confirmation of human KCNQ1 potassium channel inhibitors. shares compounds with KCNQ1 block. KCNQ1 cell line, FluxOR thallium flux fluorescence. inhibition, % at 10 µM. AID 588353. 1,600 tested, 93% active;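 active means primary screen active, with duplicate mean exceeding buffer control mean plus 3 SD of buffer wells, cut at about 28% in these data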
CHO Tl flux – activity in parental CHO cells lacking KCNQ1. 1,600 tested, 21% active. shares compounds with KCNQ1 block. fluorescence ratio (Tl flux) at 10 µM. parental CHO-K1, FluxOR thallium flux fluorescence ratio; stronger effect = lower value; zero means no signal rise above baseline;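 active means mean of duplicate thallium-flux fluorescence ratios in parental host cells more than 5 SD below the buffer control mean, cut at about 0.38 in these data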;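 further: ratio is peak minus minimum fluorescence divided by baseline fluorescence; actives read low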
KCNQ1 ephys val – confirmation of human KCNQ1 potassium channel inhibitors by electrophysiology. shares compounds with KCNQ1 block. KCNQ1-CHO cells, automated patch clamp current. calls only at 10 µM. 490 tested, 20% active. AID 624120;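 active means KCNQ1 current drop exceeding 3 SD of negative control wells, seen in both duplicate runs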;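 further: steady state current during a 2 s step from -80 to +40 mV; negative values mean current inhibition and positive values mean potentiation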
KCNQ2 spec – rat KCNQ2 inhibition in KCNQ1 inhibitor specificity screen; shares compounds with KCNQ1 block; KCNQ2 cells, FluxOR thallium flux fluorescence; inhibition, % at 10 µM; 1,600 tested, 71% active;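 active means mean percent inhibition of the KCNQ2 thallium signal more than 5 SD above the buffer-only control wells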;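 further: KCNQ2 expressed in CHO cells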
KCNQ1-KCNE1 inh – KCNQ1 inhibitor that also blocks human KCNQ1/KCNE1 channel; shares compounds with KCNQ1 block; KCNQ1/KCNE1 cells, FluxOR thallium flux fluorescence; inhibition, % at 10 µM; 1,600 tested, 77% active; AID 652147;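 active means mean percent inhibition of duplicate wells above the buffer-only control mean plus 3 SD of those controls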
KCNK9 inh conf – confirmation of human KCNK9 potassium channel inhibitors | shares compounds with KCNK9 inh | HEK293 KCNK9 cells, FluxOR thallium flux fluorescence | inhibition, % at 10 µM | 4,900 tested, 43% active | AID 492992;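 active means thallium signal inhibited by more than 5 SD of the compound-free buffer control wells, on both duplicate plates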
Kir2-1 spec – tests whether KCNK9 modulators also affect mouse Kir2.1; shares compounds with KCNK9 inh; Kir2.1 cells, FluxOR thallium flux fluorescence; inhibition, % at 10 µM; 4,900 tested, 4% active;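 active means thallium signal drop more than 5 SD beyond the mean of the no-compound control wells, seen in both duplicate plates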;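 further: signal is fluorescence rise after thallium addition divided by baseline fluorescence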
HEK293 Tl ctr – second check of KCNK9 modulator effects in non-induced HEK293 cells | 4,900 tested, 40% active | AID 492997 | shares compounds with KCNK9 inh | FluxOR thallium flux | inhibition, % at 10 µM;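 active means thallium signal drop beyond 5 SD of the untreated control mean, on both duplicate plates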
KCNK3 confirm – confirmation of human KCNK3 two-pore domain potassium channel inhibitors | shares compounds with KCNK3 block | 2,400 tested, 99% active | ratio percent of control, % at 10 µM | AID 651638 | CHO-KCNK3 thallium flux, FluxOR fluorescence; 0% buffer, 100% carvedilol maximal block;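 active means ratio percent of control, averaged over triplicates, above buffer control mean plus 5 SD, cut at about 64% in these data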;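 further: ratio is the fluorescence rise from min to max over baseline after thallium stimulus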
KCNK3 noninduced – counter-screen for KCNK3 inhibitors: effect in non-induced cells; shares compounds with KCNK3 block; non-induced KCNK3 parental cells, FluxOR thallium flux; stronger effect = lower value; thallium flux ratio (lower = more inhibition) at 10 µM; 2,400 tested, 40% active; AID 651747;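 active means thallium flux ratio, averaged over three wells, more than 5 SD below the buffer control mean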;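 further: host cells are CHO cells without KCNK3 induction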
Each line names hits and unclear results; the compound was inactive in the other large screens (follow-up assays come after a bar, where shown).

COc1ccccc1NC(=O)Nc1nc(CC(=O)NCc2ccccn2)cs1	none (no result: Cl transport mod)
CN(C)CCCNC(=O)C[C@H]1C[C@H](C(=O)N2CCCCC2)[C@@]2(C)c3[nH]c4cc(CCC(=O)N(C)C)ccc4c3CCN2C1=O	none (no result: KCNQ1 act, hERG protect, Cl transport mod, KCNQ1 block, KCNK9 inh)
CCOC(=O)c1cc(-c2ccccc2)sc1NC(=O)C(C)OC(=O)c1ccncc1 (stereo not given)	none
CCn1cc(Cl)c(C(=O)Nc2cccc(C(F)(F)F)c2)n1	KCNK9 inh -8.46 | KCNK9 inh conf 42.5% | Kir2-1 spec inactive | HEK293 Tl ctr 33.5% | KCNK3 confirm 108.3 | KCNK3 noninduced inactive
Cc1noc(NS(=O)(=O)c2ccc(NC(=O)Nc3ccc(Cl)c(Cl)c3)cc2)c1C	none | KCNK9 inh conf inactive | Kir2-1 spec inactive | HEK293 Tl ctr inactive
CCOC(=O)c1c(-c2ccc(-c3ccccc3)cc2)csc1NC(=O)C1C2CCC(O2)C1C(=O)O (stereo not given)	none (no result: Cl transport mod) | KCNK9 inh conf inactive | Kir2-1 spec inactive | HEK293 Tl ctr inactive
N/C(=N\OC(=O)c1cccc(Cn2cc(C(F)(F)F)ccc2=O)c1)c1ccccc1	none
O=S(=O)(Nc1ccccc1O)c1ccc(-c2ccccc2)cc1	KCNQ1 block 15, KCNK3 block -10.8 | KCNQ1 block val 136.0 | CHO Tl flux inactive | KCNQ1 ephys val inactive | KCNQ2 spec 94.0% | KCNQ1-KCNE1 inh 76.5% | KCNK3 confirm 120.0 | KCNK3 noninduced inactive
CCc1nc2ccccc2nc1N1CCN(S(=O)(=O)c2c(C)cc(Cl)cc2C)CC1	none | KCNK9 inh conf inactive | Kir2-1 spec inactive | HEK293 Tl ctr inactive
COc1ccc(CCNC(C(=O)Nc2cc(C)cc(C)c2)c2ccccc2)cc1 (stereo not given)	KCNQ1 block 12, KCNK3 block -14 (no result: Cl transport mod) | KCNQ1 block val 87.5 | CHO Tl flux 0.369 | KCNQ2 spec 122.3% | KCNQ1-KCNE1 inh 143.5% | KCNK3 confirm 117.7 | KCNK3 noninduced 0.139
Cc1ccc(C(C)C)c(OCC(=O)NNC(=O)Cc2ccc(S(=O)(=O)N3CCOCC3)s2)c1	none (no result: KCNQ1 act, hERG protect, Cl transport mod, KCNQ1 block, KCNK9 inh)
Cc1ccc(CN2CCN(/N=C\C=C\c3ccccc3)CC2)cc1	none | KCNK9 inh conf inactive | Kir2-1 spec inactive | HEK293 Tl ctr inactive
O=[N+]([O-])c1ccc(N/N=C\c2ccccc2OCc2ccccc2)cc1	none
CN(C)c1ccc(C(CNC(=O)c2ccccc2)c2c[nH]c3ccccc23)cc1 (stereo not given)	KCNK3 block -9.22, KCNK9 inh -13.3 | KCNK9 inh conf 54.0% | Kir2-1 spec inactive | HEK293 Tl ctr 27.0% | KCNK3 confirm 101.0 | KCNK3 noninduced 0.139
COc1cc2c(cc1OC)C(c1ccc(-c3ccccc3Cl)o1)=NCC2	KCNQ1 block 12, KCNK3 block -12 | KCNQ1 block val 136 | CHO Tl flux 0.37 | KCNQ2 spec 145% | KCNQ1-KCNE1 inh 196% | KCNK3 confirm 101 | KCNK3 noninduced 0.12
COc1ccc(CCNC(=O)c2cc(C)oc2C)cc1OC	none (no result: Cl transport mod)
COc1ccc(NC(=O)CN(C)C(=O)c2ccc(S(=O)(=O)Nc3ccccc3C)cc2)cc1	none (no result: KCNQ1 act, hERG protect, Cl transport mod, KCNQ1 block, KCNK9 inh)
CCOC(=O)N1CCC(n2c(SCC(=O)Nc3ccccc3OC)nc3ccccc3c2=O)CC1	KCNQ1 block 6, KCNK3 block -8.91 | KCNQ1 block val 82.0 | CHO Tl flux 0.379 | KCNQ2 spec 109.0% | KCNQ1-KCNE1 inh 136.0% | KCNK9 inh conf inactive | Kir2-1 spec inactive | HEK293 Tl ctr inactive | KCNK3 confirm 109.7 | KCNK3 noninduced 0.151
CCn1cnc2c1c(=O)n(CC(=O)NCc1ccccc1)c(=O)n2Cc1ccccc1	none
Cc1ccc(C(=O)Nc2nnc(NC(=S)Nc3ccccc3)s2)cc1	none | KCNK9 inh conf inactive | Kir2-1 spec inactive | HEK293 Tl ctr inactive
Cc1ccc2c(c1)C1CN(C)CCC1N2C(=O)c1cccc(S(=O)(=O)N(C)C)c1 (stereo not given)	none
Cc1ccc(/C=C2\SC(=S)N(CC3CCCO3)C2=O)o1 (stereo not given)	none
CNc1nc(SCc2ccc(C)cc2)nc2c1CCCC2	KCNQ1 block 10, KCNK3 block -10.8 (no result: Cl transport mod) | KCNQ1 block val 129.5 | CHO Tl flux inactive | KCNQ1 ephys val inactive | KCNQ2 spec 101.0% | KCNQ1-KCNE1 inh 102.0% | KCNK3 confirm 134.0 | KCNK3 noninduced 0.148
CC1=CC(=O)C(C(C)=Nc2ccccc2[N+](=O)[O-])C(=O)O1 (stereo not given)	none (no result: KCNQ1 act, hERG protect, Cl transport mod, KCNQ1 block, KCNK9 inh)
CN1CCN(c2sc(S(C)(=O)=O)nc2S(=O)(=O)c2ccc(Cl)cc2)CC1	none (no result: Cl transport mod)
Cc1nc2ccccc2c2c1CC(C(C)(Cl)Br)O2 (stereo not given)	KCNQ1 block 6, KCNK3 block -9.59 | KCNQ1 block val 106.5 | CHO Tl flux inactive | KCNQ1 ephys val active | KCNQ2 spec 80.3% | KCNQ1-KCNE1 inh inactive | KCNK3 confirm 127.3 | KCNK3 noninduced inactive
O=C1c2ccncc2C(=O)N1Cc1cccc(Cl)c1	none
O=C(Nc1ccc(OC(F)F)c(Cl)c1)c1cccc(OC(F)F)c1	KCNQ1 block 12, KCNK3 block -11, KCNK9 inh -12 | KCNQ1 block val 106 | CHO Tl flux inactive | KCNQ1 ephys val active | KCNQ2 spec inactive | KCNQ1-KCNE1 inh 43% | KCNK9 inh conf 54% | Kir2-1 spec inactive | HEK293 Tl ctr inactive | KCNK3 confirm 120 | KCNK3 noninduced inactive
N#C/C(=C\c1ccc(Sc2nc3ccccc3[nH]2)o1)c1ccccc1	KCNQ1 block 13 | KCNK9 inh conf inactive | Kir2-1 spec inactive | HEK293 Tl ctr inactive
CC(C)(C)c1cc(OS(C)(=O)=O)ccc1O	none (no result: Cl transport mod)
COc1cccc(C(=O)Nc2cccc(-c3ccccc3)c2)c1	KCNQ1 block 9, KCNK3 block -12 (no result: Cl transport mod) | KCNQ1 block val 148 | CHO Tl flux inactive | KCNQ1 ephys val inactive | KCNQ2 spec 99% | KCNQ1-KCNE1 inh active | KCNK3 confirm 113 | KCNK3 noninduced inactive

Screens as filed in PubChem.
